We go through two compounds from ChEMBL document CHEMBL1250501, “Anti-tubercular agents. Part 5: synthesis and biological evaluation of benzothiadiazine 1,1-dioxide based congeners” (Eur J Med Chem, 2010).

In brackets after ≈: the same amount, converted by molar mass.

Data set [1] has as its system Mycobacterium tuberculosis. Nature of the data set: Antimycobacterial activity against Mycobacterium tuberculosis H37Rv infected in BALB/c mouse lung assessed as reduction of bacterial load at 25 mg/kg, po administered 1 week after infection measured after 4 weeks. The format is functional. In a few lines:
(§1)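 Female BALB/c mice, 6 weeks old, 20–22 g, acclimatised one week. Infected intranasally with about 1.5 × 10⁶ CFU of H37Rv grown 10 days in 7H9/ADC. Treatment began 1 week post-infection, given orally in 50% PEG in water, for 4 weeks. Lungs and spleens homogenised in saline with 0.05% Tween 80. Duplicate 10-fold dilutions plated on 7H10/OADC, 37 °C, 5% CO₂, 4–6 weeks. Result expressed as log₁₀ CFU per organ versus untreated controls.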

The nature of data set [2]: Cytotoxicity against mouse AML-12 cells assessed as cell viability at 2 ug/ml after 24 hrs by MTT assay. To be noted: read-out: Activity. It is filed as cell-based. The gist of the method:
(§2)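 AML-12 hepatocytes in 96-well format, in DMEM with 10% FCS. Exposed to test material at 2–100 µg/mL for 24 h at 37 °C in CO₂. MTT then added for 3 h and formazan formation read. Percentage cytotoxicity calculated relative to untreated cells.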

The test system of data set [3] is Mycobacterium tuberculosis. The data set can be described thus: Antimycobacterial activity against Mycobacterium tuberculosis H37Rv infected in BALB/c mouse spleen assessed as reduction of bacterial load at 25 mg/kg, po administered 1 week after infection measured after 4 weeks. The format is functional. The gist of the method:
as §1

Data set [4] in a line: Cytotoxicity against mouse AML-12 cells assessed as cell viability at 50 ug/ml after 24 hrs by MTT assay. It is filed as cell-based. As to conditions: read-out: Activity. The gist of the method:
as §2

Data set [5] is described as follows: Cytotoxicity against mouse AML-12 cells assessed as cell viability at 5 ug/ml after 24 hrs by MTT assay. It is filed as cell-based. To be noted: read-out: Activity. The gist of the method:
as §2
A general note: Tetrazolium assays rely on reduction of a dye to a coloured formazan, in cell work by metabolically active cells.

Data set [6] in a line: Cytotoxicity against mouse AML-12 cells assessed as cell viability at 100 ug/ml after 24 hrs by MTT assay. The format is cell-based. To be noted: read-out: Activity. In a few lines:
as §2

Data set [7] is described as follows: Cytotoxicity against mouse AML-12 cells assessed as cell viability at 10 ug/ml after 24 hrs by MTT assay. It is filed as cell-based. As to conditions: read-out: Activity. The gist of the method: as §2
A short description of data set [8]: Cytotoxicity against mouse AML-12 cells assessed as cell viability at 25 ug/ml after 24 hrs by MTT assay. The format is cell-based. As to conditions: read-out: Activity. In a few lines: as §2
The test system of data set [9] is Mycobacterium tuberculosis. Nature of the data set: Antimycobacterial activity against Mycobacterium tuberculosis H37Rv infected in BALB/c mouse lung assessed as reduction of bacterial load at 10 mg/kg, po administered 1 week after infection measured after 4 weeks. The format is functional. In a few lines:
as §1

The subject of data set [10] is Mycobacterium tuberculosis. Nature of the data set: Antimycobacterial activity against Mycobacterium tuberculosis H37Rv after 3 to 4 weeks by broth microdilution assay. It is filed as functional. In a few lines: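 MIC by broth microdilution on compounds active in a single-concentration primary screen. Plates incubated 3–4 weeks at 37 °C in a CO₂ incubator. Wells read visually for absence of growth turbidity.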
For orientation: Dilution methods test growth across graded concentrations, often in twofold steps.

As for `O=[N+]([O-])c1ccc(/C=N/NC2=NS(=O)(=O)c3ccccc3N2c2ccccc2)o1`, the log10cfu in data set [1] is listed as 4.8; in [3], 2. Also, the viability at 24 h, 2 ug/ml in [2] amounted to 2.4%. Moreover, the viability at 24 h, 50 ug/ml in [4] was 8.7%. In addition, the viability at 24 h, 5 ug/ml in data set [5] is 9%. The viability at 24 h, 100 ug/ml in data set [6] is 14.9%. For the same compound, the viability at 24 h, 10 ug/ml in [7] is 9.1%. Also, the viability at 24 h, 25 ug/ml in data set [8] is 8.5%.
For orientation: MIC means the lowest concentration that inhibits growth of the organism. Higher therefore signals a need for much substance. In the case of `CO[C@H]1/C=C/O[C@@]2(C)Oc3c(C)c(O)c4c(O)c(c(/C=N/N5CCN(C)CC5)c(O)c4c3C2=O)NC(=O)/C(C)=C\C=C\[C@H](C)[C@H](O)[C@@H](C)[C@@H](O)[C@@H](C)[C@H](OC(C)=O)[C@@H]1C` [RIFAMPIN], the log10cfu in data set [9] is on record as 3.8. In addition, 0.25 µg/mL (≈ 0.304 µM) was the least that counted as inhibitory in [10] (MIC).
